We go through ten compounds from ChEMBL document CHEMBL4145668, “Dipeptide Prodrugs of the Glutamate Modulator Riluzole” (ACS Med Chem Lett, 2018).

The nature of series [1]: Prodrug conversion in pH 7.4 buffer assessed as riluzole formation by measuring compound half life. Format: physicochemical. In a few lines: (§1)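 Each prodrug was incubated in pH 7.4 buffer, fresh rat serum, simulated gastric fluid or simulated intestinal fluid. Prodrug disappearance was followed for up to 2-4 h to derive a half-life in hours.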
The nature of series [2]: Prodrug conversion in simulated gastric fluid assessed as riluzole formation by measuring compound half life at 0.01 mg/ml by LC/MS analysis. The format is ADME. The settings on record: simulated gi fluid. In outline:
as §1

The nature of series [3]: Prodrug conversion in rat serum assessed as riluzole formation by measuring compound half life. The format is ADME, cell-free. In a few lines: as §1
A short description of series [4]: Prodrug conversion in simulated intestinal fluid assessed as riluzole formation by measuring compound half life at 0.01 mg/ml by LC/MS analysis. The format is ADME. The settings on record: simulated gi fluid. In outline:
as §1

The nature of series [5]: Apparent permeability across apical to basolateral side in human Caco2 cells. The settings on record: Caco-2. The format is ADME, cell-based. In outline: (§2)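 Bidirectional transport across Caco-2 monolayers was measured as Papp A-B and Papp B-A in nm/s. Efflux ratio was calculated as B-A over A-B.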
In general terms: Passage across Caco-2 layers is used to estimate intestinal permeability.

The test system of series [6] is Rattus norvegicus. Description: Cmax in Sprague-Dawley rat assessed as riluzole level at 2.8 mg/kg, iv measured up to 8 hrs. The format is ADME, organism-based. Also on record: dose 2.8 mg/kg, route intravenous. The conditions noted are these: in vivo.
Series [7] in a line: Prodrug conversion in mouse plasma xenografted with human C8161 cells assessed as riluzole formation at 4.9 to 14.8 mg/kg, po administered via gavage measured 2 hrs post dose. Format: ADME, organism-based. The conditions noted are these: in vivo. In outline:
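In C8161 xenograft-bearing nude mice given daily oral gavage doses, plasma was sampled from selected animals 2 hours post dosing to check riluzole exposure.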
For orientation: Xenograft models place foreign cells or tissue in a host animal.

Series [8] relates to Rattus norvegicus. Description: Tmax in Sprague-Dawley rat assessed as riluzole level at 14.6 mg/kg, po measured up to 8 hrs. Format: ADME, organism-based. The settings on record: in vivo. In a few lines: (§3)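 Male Sprague-Dawley rats received a single oral dose. Plasma prodrug and riluzole levels were monitored up to eight hours after dosing.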
In series [9] the target is T1, CYP3A4 (Homo sapiens, UniProt P08684). Description: Inhibition of CYP3A4 (unknown origin) at 10 uM using testosterone as substrate relative to control. Format: ADME. The conditions noted are these: probe testosterone.
T1 sequence (P08684 whole entry): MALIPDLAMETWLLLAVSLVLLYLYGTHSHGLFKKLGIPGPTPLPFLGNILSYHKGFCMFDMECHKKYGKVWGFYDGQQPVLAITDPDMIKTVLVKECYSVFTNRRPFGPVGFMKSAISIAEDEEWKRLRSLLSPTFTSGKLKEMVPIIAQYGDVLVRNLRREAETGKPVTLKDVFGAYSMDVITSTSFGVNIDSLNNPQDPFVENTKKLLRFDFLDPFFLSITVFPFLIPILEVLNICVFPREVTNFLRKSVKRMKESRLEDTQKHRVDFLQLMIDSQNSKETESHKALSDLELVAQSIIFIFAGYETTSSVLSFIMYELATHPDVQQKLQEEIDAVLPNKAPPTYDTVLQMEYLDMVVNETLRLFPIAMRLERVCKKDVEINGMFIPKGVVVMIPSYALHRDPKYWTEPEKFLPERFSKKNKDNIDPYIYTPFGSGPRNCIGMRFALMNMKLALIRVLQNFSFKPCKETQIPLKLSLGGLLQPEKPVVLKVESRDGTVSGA
The next series concerns the target T2, CYP1A2 (Homo sapiens, UniProt P05177).
T2 sequence (P05177 whole entry): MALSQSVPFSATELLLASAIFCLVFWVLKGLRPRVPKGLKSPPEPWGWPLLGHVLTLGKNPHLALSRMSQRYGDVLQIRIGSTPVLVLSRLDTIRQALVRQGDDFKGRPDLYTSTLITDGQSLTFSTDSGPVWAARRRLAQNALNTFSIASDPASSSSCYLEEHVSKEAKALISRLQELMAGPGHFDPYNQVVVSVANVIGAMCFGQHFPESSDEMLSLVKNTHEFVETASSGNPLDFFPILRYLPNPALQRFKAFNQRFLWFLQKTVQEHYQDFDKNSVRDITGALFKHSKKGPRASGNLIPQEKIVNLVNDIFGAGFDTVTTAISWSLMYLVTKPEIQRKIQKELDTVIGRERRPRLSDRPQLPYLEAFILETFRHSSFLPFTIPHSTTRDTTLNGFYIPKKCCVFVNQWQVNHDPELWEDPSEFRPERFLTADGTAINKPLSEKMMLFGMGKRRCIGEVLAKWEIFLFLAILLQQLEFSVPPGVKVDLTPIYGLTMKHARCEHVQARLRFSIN
In words: Inhibition of CYP1A2 (unknown origin) at 10 uM relative to control. Format: ADME.

Series [10] is described as follows: Prodrug conversion in dog liver microsomes assessed as riluzole formation by measuring half life. Format: ADME, Canis lupus familiaris, microsome. In a few lines:
(§4)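 Prodrug stability was tested in human, mouse, rat and dog liver microsomes, and a half-life in minutes was reported.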

A short description of series [11]: Prodrug conversion in mouse liver microsomes assessed as riluzole formation by measuring half life. The format is ADME, microsome. In outline:
as §4
In general terms: Liver microsomes are vesicles of endoplasmic reticulum, rich in cytochrome P450 enzymes.

Series [12] relates to Rattus norvegicus. In words: AUClast in Sprague-Dawley rat assessed as riluzole level at 14.6 mg/kg, po measured up to 8 hrs. The settings on record: in vivo. Also noted: time < 8 hr, dose 14.6 mg/kg, route oral. Format: ADME, organism-based. In a few lines:
as §3

Series [13] relates to Rattus norvegicus. Description: AUClast in Sprague-Dawley rat assessed as riluzole level at 2.8 mg/kg, iv measured up to 8 hrs. Also on record: time < 8 hr, dose 2.8 mg/kg, route intravenous. The format is ADME, organism-based. The settings on record: in vivo.
The subject of series [14] is Rattus norvegicus. In words: Cmax in Sprague-Dawley rat assessed as riluzole level at 14.6 mg/kg, po measured up to 8 hrs. The settings on record: in vivo. Also on record: dose 14.6 mg/kg, route oral. The format is ADME, organism-based. In a few lines:
as §3

Series [15] is described as follows: Tmax in Sprague-Dawley rat at 2.8 mg/kg, iv. The conditions noted are these: in vivo. The format is ADME, organism-based.
Series [16] is described as follows: Prodrug conversion in rat liver microsomes assessed as riluzole formation by measuring half life. The format is ADME, microsome. In a few lines: as §4
The subject of series [17] is Rattus norvegicus. Description: Tmax in Sprague-Dawley rat assessed as riluzole level at 2.8 mg/kg, iv measured up to 8 hrs. The format is ADME, organism-based. The settings on record: in vivo.
Series [18] is described as follows: Prodrug conversion in human liver microsomes assessed as riluzole formation by measuring half life. Format: ADME, microsome. In outline:
as §4

Series [19] is described as follows: Apparent permeability across basolateral to apical side in human Caco2 cells. Format: ADME, cell-based. The settings on record: Caco-2. In a few lines:
as §2

For series [20], the system named is Rattus norvegicus. In words: Oral bioavailability in Sprague-Dawley rat at 14.6 mg/kg. The format is ADME, organism-based. The settings on record: in vivo. In a few lines:
as §3

For another series, the target named is CYP2D6 (Homo sapiens, UniProt P10635). In words: Inhibition of CYP2D6 (unknown origin) at 10 uM relative to control. The format is ADME.
CYP2D6, sequence (P10635 whole entry): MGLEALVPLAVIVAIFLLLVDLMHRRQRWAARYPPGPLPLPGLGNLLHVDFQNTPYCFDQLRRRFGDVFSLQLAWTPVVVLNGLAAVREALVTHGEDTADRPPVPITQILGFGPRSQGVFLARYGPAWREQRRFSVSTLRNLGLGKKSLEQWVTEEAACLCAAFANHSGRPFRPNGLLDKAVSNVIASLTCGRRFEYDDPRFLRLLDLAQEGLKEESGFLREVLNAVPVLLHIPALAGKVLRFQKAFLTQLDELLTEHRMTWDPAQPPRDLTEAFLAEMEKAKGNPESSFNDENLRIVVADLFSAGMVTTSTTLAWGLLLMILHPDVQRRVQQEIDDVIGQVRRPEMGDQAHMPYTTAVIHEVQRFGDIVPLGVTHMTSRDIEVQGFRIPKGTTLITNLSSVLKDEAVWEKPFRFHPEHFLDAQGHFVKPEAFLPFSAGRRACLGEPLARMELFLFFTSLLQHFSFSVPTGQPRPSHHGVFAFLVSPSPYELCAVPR
The subject of series [21] is Homo sapiens. Description: Antitumor activity against human C8161 cells xenografted in mouse assessed as tumor growth inhibition at 4.9 to 14.8 mg/kg, po administered once daily via gavage for 21 days measured at 7 days interval during compound dosing. Format: functional, organism-based. In a few lines: (§5)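 Nude mice were inoculated in the flank with 10^6 human C8161 melanoma cells. When tumors reached 40 mm3, the mice were randomized into groups of similar tumor volume. Vehicle was DMSO. Dosing was daily by oral gavage for 21 days, and tumor growth was followed.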

A short description of series [22]: Efflux ratio of apparent permeability […] in human Caco2 cells. The format is ADME, cell-based. The conditions noted are these: Caco-2.
Series [23] in a line: Cmax in Sprague-Dawley rat at 2.8 mg/kg, iv. Format: ADME, organism-based. Also noted: dose 2.8 mg/kg, route intravenous. The conditions noted are these: in vivo.
Series [24] has as its system Rattus norvegicus. In words: Half life in Sprague-Dawley rat assessed as riluzole level at 2.8 mg/kg, iv measured up to 8 hrs. The format is ADME, organism-based. The settings on record: in vivo.
The target in series [25] is T1, CYP3A4. In words: Inhibition of CYP3A4 (unknown origin) at 10 uM using midazolam as substrate relative to control. Format: ADME. The settings on record: probe midazolam.
The subject of series [26] is Homo sapiens. In words: Antitumor activity against human C8161 cells xenografted in mouse assessed as tumor growth inhibition at 7.5 mg/kg, po administered once daily via gavage for 21 days measured at 7 days interval during compound dosing. Format: functional, organism-based. In outline:
as §5

Activity calls are given as the source filed them. No cut-off for these calls is given here.

Regarding `CC(C)NCC(=O)N(C)CC(=O)Nc1nc2ccc(OC(F)(F)F)cc2s1`, the t1/2 is above 24 h in series [1], above 4 h in series [2], above 2 h in series [3] and above 4 h in series [4].

Regarding `CN(CC(=O)Nc1nc2ccc(OC(F)(F)F)cc2s1)C(=O)CN`, the t1/2 in [1] and in series [3] was below 0.1 h in each case.

Usually Papp A→B stands for the apparent permeability from the apical to the basolateral side of a cell layer. Broadly, the Cmax is the maximum level reached in the sampled fluid or tissue. As a reminder, the Tmax is the time from dosing to the highest level. One may read the inhibition as the drop in the measured response relative to a control, in per cent. In general, Papp B→A refers to the apparent permeability from the basolateral to the apical side of a cell layer. For orientation: efflux ratio means the permeability from basolateral to apical divided by that in the opposite direction, in the common usage. Take `CN(CC(=O)Nc1nc2ccc(OC(F)(F)F)cc2s1)C(=O)CNC(C)(C)C`: the Papp A→B in series [5] came to 1.38 ×10⁻⁶ cm/s. Besides, the Cmax in the series on Rattus norvegicus [6] is 187 ng/mL; in the series with Rattus norvegicus [14], 1587 ng/mL; in series [23], 1730 ng/mL. Besides, the t1/2 was above 24 h in series [1]; above 4 h in series [2]; above 1 h in series [10]; above 1 h in [11]; above 2 h in [3]; above 1 h in series [16]. Besides, the t1/2 was above 1 h in series [18], 7.83 h with Rattus norvegicus [24] and above 4 h in series [4]. The Drug metabolism entry in series [7] is “Metabolite_Detected”. For the same compound, the Tmax in the series on Rattus norvegicus [8] is 8 h; in series [15], 0 h; in the series on Rattus norvegicus [17] it was 0.78 h. Also, the inhibition at 10 µM against CYP3A4 [9], on CYP1A2, against CYP2D6 and against CYP3A4 [25] was below 10% in each case. Further, the figures for the AUClast in the series on Rattus norvegicus [12] and in the series on Rattus norvegicus [13] were 20518 ng·h/mL and 1137 ng·h/mL, respectively. Further, the Papp B→A in series [19] stood at 2.41 ×10⁻⁶ cm/s. Also, the F in the series with Rattus norvegicus [20] amounted to 70%. The TGI entry in the series with Homo sapiens [21] is “Active”. Also, in [22], the efflux ratio stood at 1.7.

`NCC(=O)N1CCC[C@@H]1C(=O)Nc1nc2ccc(OC(F)(F)F)cc2s1`: the t1/2 was 0.2 h in [1], 2.5 h in series [2], 0.25 h in series [3] and below 1 h in series [4].

In the case of `Nc1nc2ccc(OC(F)(F)F)cc2s1`, the TGI result with Homo sapiens [26] was “Active”.

Regarding `CC(C)(C)NCC(=O)N1CCC[C@@H]1C(=O)Nc1nc2ccc(OC(F)(F)F)cc2s1`, the t1/2 in [1] is above 24 h; in series [3], above 2 h.

`CC(C)(NC(=O)CN)C(=O)Nc1nc2ccc(OC(F)(F)F)cc2s1`: the t1/2 in series [2] is above 4 h; in series [3] it was 2 h; in series [4], below 1 h.

As to `CNCC(=O)N(C)CC(=O)Nc1nc2ccc(OC(F)(F)F)cc2s1`, the t1/2 in series [1] is below 0.1 h; in series [2], above 4 h; in series [3] it was below 0.1 h; in [4], below 1 h.

On to `CCNCC(=O)N(C)CC(=O)Nc1nc2ccc(OC(F)(F)F)cc2s1`, for which the t1/2 in [1] is below 0.25 h; in [2] it was above 4 h; in series [3], below 0.25 h; in series [4], below 1 h.

With `CC(C)(C)NCC(=O)NC(C)(C)C(=O)Nc1nc2ccc(OC(F)(F)F)cc2s1`, the t1/2 in series [1] was above 2 h; in [2], above 4 h; in [3], above 2 h; in series [4], above 4 h.
